# Test results taken from ChEMBL document CHEMBL1781935, “Amberlite-IRA-402 (OH) ion exchange resin mediated synthesis of indolizines, pyrrolo [1,2-a] quinolines and isoquinolines: antibacterial and antifungal evaluation of the products” (2011).
# The source made the active and inactive calls. The rule behind the calls is not given here.
# Key:
# [1] = system: Shigella dysenteriae; assay: Antibacterial activity against Shigella dysenteriae isolate 3; assay type: functional
# [2] = system: Micrococcus luteus; assay: Antibacterial activity against Micrococcus luteus AGD1; assay type: functional
# How it was run: (§1)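 MIC by broth and agar dilution. Broth: 0.1 ml suspension (2 × 10^6 cfu/ml) in Mueller-Hinton broth with test drug at 1–1000 µg/ml, 37 °C overnight. Agar: serial drug dilutions in Mueller-Hinton agar, spot-inoculated with 2 × 10^6 cfu/spot, 37 °C for 24 h. MIC was the lowest concentration with no visible growth. Antibiotic controls were included.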
# [3] = system: Shigella flexneri; assay: Antibacterial activity against Shigella flexneri DN13; assay type: functional; how it was run: as §1
# [4] = system: Vibrio parahaemolyticus; assay: Antibacterial activity against Vibrio parahaemolyticus isolate 72016; assay type: functional; how it was run: as §1
# [5] = system: Salmonella typhimurium; assay: Antibacterial activity against Salmonella Typhimurium isolate 11; assay type: functional, Salmonella enterica subsp. enterica serovar Typhimurium; settings: Salmonella enterica; how it was run: as §1
# [6] = system: Bacillus subtilis; assay: Antibacterial activity against Bacillus subtilis UC564; assay type: functional; how it was run: as §1
# [7] = system: Staphylococcus aureus; assay: Antibacterial activity against Staphylococcus aureus ATCC 25923; assay type: functional; how it was run: as §1
# [8] = system: Klebsiella pneumoniae; assay: Antibacterial activity against Klebsiella pneumoniae isolate J/1/4; assay type: functional; how it was run: as §1
# [9] = system: Enterococcus faecalis; assay: Antibacterial activity against Streptococcus faecalis isolate 29212; assay type: functional; how it was run: as §1
# [10] = system: Vibrio cholerae; assay: Antibacterial activity against Vibrio cholerae isolate 7201; assay type: functional
# [11] = system: Pseudomonas aeruginosa; assay: Antibacterial activity against Pseudomonas aeruginosa ATCC 27853; assay type: functional; how it was run: as §1
# [12] = system: Escherichia coli; assay: Antibacterial activity against Escherichia coli ATCC 25938; assay type: functional; how it was run: as §1
# [13] = system: Salmonella typhi; assay: Antibacterial activity against Salmonella typhi DIRW; assay type: functional, Salmonella enterica subsp. enterica serovar Typhi; settings: Salmonella enterica
# [14] = system: Escherichia coli; assay: Antibacterial activity against Escherichia coli ATCC 25938 at 1 to 1000 ug/ml after overnight incubation by disc diffusion method; assay type: functional
# How it was run: (§2)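 Disc diffusion on Mueller-Hinton agar. Plates seeded with 0.1 ml bacterial suspension (2 × 10^6 cfu/ml). Sterile 6 mm paper discs were impregnated with compound solutions at 1–1000 µg/ml and incubated at 37 °C overnight. Read-out was the diameter of the clear inhibition zone. Stocks were 1 mg/ml in 4% Tween 80 or 4% propylene glycol.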
# [15] = system: Klebsiella pneumoniae; assay: Antibacterial activity against Klebsiella pneumoniae isolate J/1/4 at 1 to 1000 ug/ml after overnight incubation by disc diffusion method; assay type: functional; how it was run: as §2
# [16] = system: Salmonella typhimurium; assay: Antibacterial activity against Salmonella Typhimurium isolate 11 at 1 to 1000 ug/ml after overnight incubation by disc diffusion method; assay type: functional, organism-based; settings: Salmonella enterica subsp. enterica serovar Typhimurium; how it was run: as §2
# [17] = system: Vibrio cholerae; assay: Antibacterial activity against Vibrio cholerae isolate 720 at 1 to 1000 ug/ml after overnight incubation by disc diffusion method; assay type: functional
# [18] = system: Vibrio cholerae; assay: Antibacterial activity against Vibrio cholerae isolate 7201 at 1 to 1000 ug/ml after overnight incubation by disc diffusion method; assay type: functional
# [19] = system: Enterococcus faecalis; assay: Antibacterial activity against Enterococcus faecalis isolate 29212 at 1 to 1000 ug/ml after overnight incubation by disc diffusion method; assay type: functional; how it was run: as §2
# [20] = system: Staphylococcus aureus; assay: Antibacterial activity against Staphylococcus aureus ATCC 25923 at 1 to 1000 ug/ml after overnight incubation by disc diffusion method; assay type: functional; how it was run: as §2
# [21] = system: Vibrio parahaemolyticus; assay: Antibacterial activity against Vibrio parahaemolyticus isolate 72016 at 1 to 1000 ug/ml after overnight incubation by disc diffusion method; assay type: functional; how it was run: as §2
# [22] = system: Bacillus subtilis; assay: Antibacterial activity against Bacillus subtilis UC564 at 1 to 1000 ug/ml after overnight incubation by disc diffusion method; assay type: functional; how it was run: as §2
# [23] = system: Shigella flexneri; assay: Antibacterial activity against Shigella flexneri DN13 at 1 to 1000 ug/ml after overnight incubation by disc diffusion method; assay type: functional; how it was run: as §2
# [24] = system: Salmonella typhi; assay: Antibacterial activity against Salmonella typhi DIRW at 1 to 1000 ug/ml after overnight incubation by disc diffusion method; assay type: functional
# [25] = system: Micrococcus luteus; assay: Antibacterial activity against Micrococcus luteus AGD1 at 1 to 1000 ug/ml after overnight incubation by disc diffusion method; assay type: functional; how it was run: as §2
# [26] = system: Pseudomonas aeruginosa; assay: Antibacterial activity against Pseudomonas aeruginosa ATCC 27853 at 1 to 1000 ug/ml after overnight incubation by disc diffusion method; assay type: functional; how it was run: as §2
# [27] = system: Shigella dysenteriae; assay: Antibacterial activity against Shigella dysenteriae isolate 3 at 1 to 1000 ug/ml after overnight incubation by disc diffusion method; assay type: functional
# [28] = system: Staphylococcus aureus; assay: Antibacterial activity against Staphylococcus aureus ATCC 25923 at 10 to 80 ug/ml after overnight incubation by broth dilution method; assay type: functional, organism-based
# How it was run: (§3)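 Bactericidal testing with double-fold drug dilutions in Mueller-Hinton broth. Tubes inoculated with 1 ml suspension (2 × 10^6 cfu/ml) and shaken at 200 rpm at 37 °C for 24 h. Drug was added at mid-logarithmic growth. Viable colony counts were taken from 1.0 ml aliquots plated on nutrient agar.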
# [29] = system: Bacillus subtilis; assay: Antibacterial activity against Bacillus subtilis UC564 at 10 to 80 ug/ml after overnight incubation by broth dilution method; assay type: functional, organism-based; how it was run: as §3
# [30] = system: Shigella dysenteriae; assay: Antibacterial activity against Shigella dysenteriae isolate 3 at 10 to 80 ug/ml after overnight incubation by broth dilution method; assay type: functional, organism-based
# [31] = system: Pseudomonas aeruginosa; assay: Antibacterial activity against Pseudomonas aeruginosa ATCC 27853 at 10 to 80 ug/ml after overnight incubation by broth dilution method; assay type: functional, organism-based; how it was run: as §3
# [32] = system: Vibrio cholerae; assay: Antibacterial activity against Vibrio cholerae isolate 7201 at 10 to 80 ug/ml after overnight incubation by broth dilution method; assay type: functional, organism-based
# [33] = system: Escherichia coli; assay: Antibacterial activity against Escherichia coli ATCC 25938 at 10 to 80 ug/ml after overnight incubation by broth dilution method; assay type: functional, organism-based; how it was run: as §3
Compound,MIC [1] [µg/mL],MIC [2] [µg/mL],MIC [3] [µg/mL],MIC [4] [µg/mL],MIC [5] [µg/mL],MIC [6] [µg/mL],MIC [7] [µg/mL],MIC [8] [µg/mL],MIC [9] [µg/mL],MIC [10] [µg/mL],MIC [11] [µg/mL],MIC [12] [µg/mL],MIC [13] [µg/mL],also measured
CCOC(=O)c1cc2ccccn2c1C(=O)c1ccccc1,> 500,> 500,> 500,> 500,> 500,> 500,> 500,> 500,> 500,> 500,> 500,> 500,> 500,
CCOC(=O)c1cc2ccc3ccccc3n2c1C(=O)c1ccccc1,> 500,> 500,> 500,> 500,> 500,> 500,> 500,> 500,> 500,> 500,> 500,> 500,> 500,
N#Cc1cc(C(=O)c2ccccc2)n2ccc3ccccc3c12,> 500,> 500,> 500,> 500,> 500,128,256,32,> 500,32,64,256,> 500,diameter of the inhibition zone (DIZ) [14]: 8 mm; diameter of the inhibition zone (DIZ) [15]: 11 mm; diameter of the inhibition zone (DIZ) [16]: inactive; diameter of the inhibition zone (DIZ) [17]: 11 mm; diameter of the inhibition zone (DIZ) [18]: 11 mm; diameter of the inhibition zone (DIZ) [19]: inactive; diameter of the inhibition zone (DIZ) [20]: 7.5 mm; diameter of the inhibition zone (DIZ) [21]: inactive; diameter of the inhibition zone (DIZ) [22]: 7.5 mm; diameter of the inhibition zone (DIZ) [23]: inactive; diameter of the inhibition zone (DIZ) ([24]; Salmonella enterica subsp. enterica serovar Typhi): inactive; diameter of the inhibition zone (DIZ) [25]: inactive; diameter of the inhibition zone (DIZ) [26]: 9.5 mm; diameter of the inhibition zone (DIZ) [27]: inactive
COC(=O)c1cc(C(=O)c2ccccc2)n2ccc3ccccc3c12,256,> 500,128,256,500,256,128,256,256,256,128,500,256,
COC(=O)c1c(C(=O)OC)c2ccc3ccccc3n2c1C(=O)c1ccccc1,16,> 500,500,> 500,500,32,500,64,64,500,> 500,> 500,128,Activity [28]: Active; diameter of the inhibition zone (DIZ) [14]: 12.1 mm; Activity [29]: Active; diameter of the inhibition zone (DIZ) [15]: 10 mm; Activity [30]: Active; Activity [31]: Active; diameter of the inhibition zone (DIZ) [16]: inactive; diameter of the inhibition zone (DIZ) [17]: inactive; diameter of the inhibition zone (DIZ) [18]: inactive; Activity [32]: Active; diameter of the inhibition zone (DIZ) [19]: 12 mm; diameter of the inhibition zone (DIZ) [20]: inactive; Activity [33]: Active; diameter of the inhibition zone (DIZ) [21]: inactive; diameter of the inhibition zone (DIZ) [22]: 10.2 mm; diameter of the inhibition zone (DIZ) [23]: inactive; diameter of the inhibition zone (DIZ) [24]: 7.5 mm; diameter of the inhibition zone (DIZ) [25]: inactive; diameter of the inhibition zone (DIZ) [26]: inactive; diameter of the inhibition zone (DIZ) [27]: 11.5 mm
COC(=O)c1cc2ccc3ccccc3n2c1C(=O)c1ccccc1,> 500,> 500,> 500,> 500,> 500,> 500,> 500,> 500,> 500,> 500,> 500,> 500,> 500,
CC1(C)S[C@@H]2[C@H](NC(=O)[C@H](N)c3ccc(O)cc3)C(=O)N2[C@H]1C(=O)O [AMOXICILLIN],64,0.5,128,256,> 1000,0.5,0.5,128,0.25,256,256,0.5,128,
